The values below come from ChEMBL document CHEMBL1147249, “Sunpollenol and five other rearranged 3,4-seco-tirucallane-type triterpenoids from sunflower pollen and their inhibitory effects on Epstein-Barr virus activation” (J Nat Prod, 2003).

What all share (format): cell-based
The test system of data set [1] is Raji. Nature of the data set: Inhibition of 12-O-tetradecanoylphorbol-13-acetate-induced EBV-early antigen activation in human Raji cells assessed as early antigen induction at 10 molar ratio after 48 hrs by conventional indirect immunofluorescence technique relative to TPA. Set-up: scale not given: the % may be the effect or the level left. As to conditions: human gammaherpesvirus 4. The procedure, abridged:
(§1)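 Raji cells (1 × 10^6 cells/mL, RPMI-1640 with 10% FBS) were induced with 4 mM n-butyric acid plus […] TPA (20 ng/mL in DMSO). Test compound (32, 16, 3.2, 0.32 nmol in 1 mL) was present for 48 h at 37 °C. EA-positive cells were stained with NPC patient sera and detected by indirect immunofluorescence, at least 500 cells per assay, three repeats. Results are given as percent of butyrate+TPA control.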

Data set [2] deals with Raji. Description: Inhibition of 12-O-tetradecanoylphorbol-13-acetate-induced EBV-early antigen activation in human Raji cells assessed as early antigen induction at 500 molar ratio after 48 hrs by conventional indirect immunofluorescence technique relative to TPA. Also noted: scale not given: the % may be the effect or the level left. As to conditions: human gammaherpesvirus 4. In a few lines:
as §1

The test system of data set [3] is Raji. Nature of the data set: Inhibition of 12-O-tetradecanoylphorbol-13-acetate-induced EBV-early antigen activation in human Raji cells assessed as early antigen induction at 100 molar ratio after 48 hrs by conventional indirect immunofluorescence technique relative to TPA. Also noted: scale not given: the % may be the effect or the level left. As to conditions: human gammaherpesvirus 4. The procedure, abridged: as §1

For data set [4], the system named is Raji. Nature of the data set: Inhibition of 12-O-tetradecanoylphorbol-13-acetate-induced EBV-early antigen activation in human Raji cells assessed as early antigen induction at 1000 molar ratio after 48 hrs by conventional indirect immunofluorescence technique relative to TPA. The settings on record: human gammaherpesvirus 4. Set-up: scale not given: the % may be the effect or the level left. In a few lines:
as §1

A short description of data set [5]: Cytotoxicity against human Raji cells assessed as cell viability at 1000 molar ratio after 48 hrs by trypan blue staining method. As to conditions: read-out: Activity. The procedure, abridged: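 Raji cells (EBV genome-carrying, nonproducer) at 1 × 10^6 cells/mL in RPMI-1640 with 10% FBS were exposed to 4 mM n-butyric acid, […] TPA and test compound at 37 °C in a CO2 incubator. Viability was scored by Trypan Blue staining and given as percent viable Raji cells.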

For the molecule `C[C@@H](CC[C@@H](O)C(C)(C)O)[C@@H]1CC[C@]2(C)[C@H]3CC[C@@]4(C(C)(C)O)OCCC[C@H]4[C@]3(C)CC[C@@]12C`, the Activity in the data set on Raji [1] came out at 92.5%; with Raji [2], 24.4%; in the data set on Raji [3] it was 72.4%; in the data set with Raji [4], 0%. Moreover, the viability at 48 h, 1000 molar ratio in data set [5] turned out to be 70%.
The like results for `CC(C)=CCC[C@H](C)[C@@H]1CC[C@]2(C)[C@H]3CC[C@@]4(C(C)(C)O)OCCC[C@H]4[C@]3(C)CC[C@@]12C` [SUNPOLLENOL] were, in that order, 96.8%, 30.5%, 74.3%, 3.1% and 70%.
`C[C@@H](C/C=C/C(C)(C)O)[C@@H]1CC[C@]2(C)[C@H]3CC[C@@]4(C(C)(C)O)OCCC[C@H]4[C@]3(C)CC[C@@]12C` [(23E)-23-DEHYDRO-25-HYDROXYSUNPOLLENOL]: the Activity in the data set on Raji [1] stood at 90%; with Raji [2], 22%; in the data set on Raji [3], 70.6%; with Raji [4], 0%. Also, the viability at 48 h, 1000 molar ratio in data set [5] came to 70%.
Consider `C[C@@H](CC[C@@H]1OC1(C)C)[C@@H]1CC[C@]2(C)[C@H]3CC[C@@]4(C(C)(C)O)OCCC[C@H]4[C@]3(C)CC[C@@]12C`, for which the Activity in the data set on Raji [1] is 97.4%; in the data set with Raji [2], 27.3%; with Raji [3], 75.9%; with Raji [4], 0%. The viability at 48 h, 1000 molar ratio in data set [5] was determined as 70%.
The like results for `C[C@@H](CC[C@H](O)C(C)(C)O)[C@@H]1CC[C@]2(C)[C@H]3CC[C@@]4(C(C)(C)O)OCCC[C@H]4[C@]3(C)CC[C@@]12C` [(24S)-24,25-DIHYDROXYSUNPOLLENOL] were, in that order, 94.2%, 25.3%, 73.3%, 0% and 70%.
On to `CC1=C(/C=C/C(C)=C/C=C/C(C)=C/C=C/C=C(C)/C=C/C=C(C)/C=C/C2=C(C)CCCC2(C)C)C(C)(C)CCC1`, for which the Activity in the data set on Raji [1] worked out at 100%; with Raji [4] it was 8.6%.
Turning to `C[C@@H](CC[C@H]1OC1(C)C)[C@@H]1CC[C@]2(C)[C@H]3CC[C@@]4(C(C)(C)O)OCCC[C@H]4[C@]3(C)CC[C@@]12C` [(24R)-24,25-EPOXYSUNPOLLENOL], the Activity in the data set on Raji [1] came to 91.8%; in the data set with Raji [2], 26.3%; with Raji [3], 72.6%; in the data set on Raji [4], 0%. The viability at 48 h, 1000 molar ratio in data set [5] came to 60%.
